Data on 15 compounds can be found in ChEMBL document CHEMBL1144497 (Bioorg Med Chem, 2007).

Values after ≈ are worked out from the molar mass of the structure shown.

Data set [1] addresses T1, Bifunctional epoxide hydrolase 2 (Homo sapiens, UniProt P34913).
T1 sequence (P34913 whole entry): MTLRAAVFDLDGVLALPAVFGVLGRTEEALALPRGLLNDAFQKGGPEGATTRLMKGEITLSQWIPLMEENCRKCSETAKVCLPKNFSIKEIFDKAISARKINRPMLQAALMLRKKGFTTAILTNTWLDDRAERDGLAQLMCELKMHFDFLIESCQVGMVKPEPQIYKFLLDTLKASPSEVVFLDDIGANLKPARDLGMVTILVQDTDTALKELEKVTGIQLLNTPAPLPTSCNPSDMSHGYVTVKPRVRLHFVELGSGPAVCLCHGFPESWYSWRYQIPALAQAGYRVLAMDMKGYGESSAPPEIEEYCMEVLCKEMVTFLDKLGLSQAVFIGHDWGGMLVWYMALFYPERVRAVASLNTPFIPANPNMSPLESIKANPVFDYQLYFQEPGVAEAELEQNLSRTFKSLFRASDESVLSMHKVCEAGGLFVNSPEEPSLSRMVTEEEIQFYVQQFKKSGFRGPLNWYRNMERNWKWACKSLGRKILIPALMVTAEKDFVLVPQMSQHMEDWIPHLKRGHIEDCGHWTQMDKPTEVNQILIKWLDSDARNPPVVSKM
Nature of the data set: Inhibition of human soluble epoxide hydrolase by fluorescent based assay.

Data set [2] deals with Mus musculus. The data set is described as follows: Cmax in Swiss Webster mouse at 5 mg/kg, po. In kind it is ADME, organism-based. On the set-up: dose 5 mg/kg, route oral. The settings on record: in vivo. In outline:
(§1)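 Male Swiss Webster mice, 7 weeks old, dosed by oral gavage at 5 mg/kg in olive oil. AUDA was measured in blood by LC-MS/MS. Cmax, AUC to terminal time and T1/2 were calculated from AUDA blood concentrations.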

Data set [3] relates to Mus musculus. Nature of the data set: AUC in Swiss Webster mouse at 5 mg/kg, po. In kind it is ADME, organism-based, Plasma. Also noted: dose 5 mg/kg, route oral. The settings on record: in vivo. The essentials:
as §1

In data set [4] the test system is Mus musculus. Nature of the data set: Half life in Swiss Webster mouse at 5 mg/kg, po. Format: ADME, organism-based. Also noted: dose 5 mg/kg, route oral. Conditions: in vivo.
A short description of data set [5]: Solubility in oil. In kind it is physicochemical.
Data set [6] deals with T2, Cocaine esterase (Homo sapiens, UniProt O00748).
T2 sequence (O00748 whole entry): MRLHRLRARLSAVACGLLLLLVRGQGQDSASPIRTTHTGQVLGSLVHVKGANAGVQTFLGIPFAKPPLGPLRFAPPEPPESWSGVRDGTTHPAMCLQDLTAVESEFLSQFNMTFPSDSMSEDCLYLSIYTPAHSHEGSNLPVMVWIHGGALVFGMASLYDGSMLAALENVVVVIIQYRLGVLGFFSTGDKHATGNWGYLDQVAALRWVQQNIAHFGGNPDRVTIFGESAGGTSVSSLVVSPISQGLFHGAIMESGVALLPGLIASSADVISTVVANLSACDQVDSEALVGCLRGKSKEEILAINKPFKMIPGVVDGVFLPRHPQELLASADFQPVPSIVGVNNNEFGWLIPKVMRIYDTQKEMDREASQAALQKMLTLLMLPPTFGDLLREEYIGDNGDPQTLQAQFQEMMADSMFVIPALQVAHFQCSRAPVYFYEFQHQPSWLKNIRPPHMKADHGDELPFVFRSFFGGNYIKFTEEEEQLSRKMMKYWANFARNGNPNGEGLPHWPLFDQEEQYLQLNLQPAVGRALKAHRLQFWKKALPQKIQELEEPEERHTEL
The data set is described as follows: Activity of human recombinant carboxylesterase 2 assessed as AUDA hydrolysis. Also noted: concentration or dose not given beside the values. In outline:
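Ester (100 μM) was incubated with purified baculovirus-expressed human carboxylesterase (hCE-1 or hCE-2, 5 μg; 333 nM) in 0.1 M sodium phosphate pH 7.4 at 37°C. Sampling was at 0, 30 and 60 min, with 60 min reported. Percent free acid (AUDA) formed was measured by LC-MS/MS. Values are averages of three separate measurements.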

Data set [7] can be described thus: Solubility in sodium phosphate buffer at pH 7.4. Format: physicochemical.
For data set [8], the target named is T1, Bifunctional epoxide hydrolase 2. The data set is described as follows: Inhibition of human soluble epoxide hydrolase by spectrometric based assay.
Data set [9] has as its target T3, Bifunctional epoxide hydrolase 2 (Mus musculus, UniProt P34914).
T3 sequence (P34914 whole entry): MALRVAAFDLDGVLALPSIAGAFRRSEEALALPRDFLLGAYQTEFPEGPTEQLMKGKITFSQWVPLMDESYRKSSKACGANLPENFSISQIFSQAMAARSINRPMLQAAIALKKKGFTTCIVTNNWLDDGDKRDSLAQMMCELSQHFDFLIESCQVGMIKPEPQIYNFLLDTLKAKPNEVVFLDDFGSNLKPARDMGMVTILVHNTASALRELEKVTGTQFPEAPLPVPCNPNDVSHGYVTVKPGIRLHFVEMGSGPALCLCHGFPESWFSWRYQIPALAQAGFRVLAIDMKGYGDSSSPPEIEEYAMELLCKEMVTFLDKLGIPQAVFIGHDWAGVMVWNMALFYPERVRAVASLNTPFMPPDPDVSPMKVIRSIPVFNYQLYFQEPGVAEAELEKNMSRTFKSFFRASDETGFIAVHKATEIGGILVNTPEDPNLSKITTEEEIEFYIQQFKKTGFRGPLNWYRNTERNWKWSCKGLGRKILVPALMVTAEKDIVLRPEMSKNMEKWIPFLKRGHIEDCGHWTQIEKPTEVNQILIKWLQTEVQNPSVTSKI
Nature of the data set: Inhibition of mouse soluble epoxide hydrolase by spectrometric based assay.

For data set [10], the target named is T4, Liver carboxylesterase 1 (Homo sapiens, UniProt P23141).
T4 sequence (P23141 whole entry): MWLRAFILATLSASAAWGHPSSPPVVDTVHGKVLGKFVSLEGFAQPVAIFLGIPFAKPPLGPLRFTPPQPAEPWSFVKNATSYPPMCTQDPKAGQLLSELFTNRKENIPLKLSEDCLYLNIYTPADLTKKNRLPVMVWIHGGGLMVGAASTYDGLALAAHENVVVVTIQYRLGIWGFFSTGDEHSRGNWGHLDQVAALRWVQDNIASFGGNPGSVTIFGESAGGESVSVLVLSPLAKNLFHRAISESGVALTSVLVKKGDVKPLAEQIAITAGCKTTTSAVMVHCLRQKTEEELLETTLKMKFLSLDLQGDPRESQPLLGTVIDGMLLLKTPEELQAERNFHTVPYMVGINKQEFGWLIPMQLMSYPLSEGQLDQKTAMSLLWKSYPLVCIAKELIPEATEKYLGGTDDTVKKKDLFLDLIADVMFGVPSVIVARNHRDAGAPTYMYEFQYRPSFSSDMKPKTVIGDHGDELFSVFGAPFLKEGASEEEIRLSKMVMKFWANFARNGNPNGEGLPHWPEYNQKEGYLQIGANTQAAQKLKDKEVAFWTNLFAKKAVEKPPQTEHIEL
The data set is described as follows: Activity of human recombinant carboxylesterase 1 assessed as AUDA hydrolysis. Also noted: scale not given: the % may be the effect or the level left.

In general, IC50 refers to the concentration that inhibits the measured activity by half. Broadly, the Cmax is the maximum level reached in the sampled fluid or tissue. In general, AUC refers to the area under the concentration-time curve, a measure of exposure. As usually defined, the solubility is how much of the substance goes into solution per volume. Regarding `CCC(C)OC(=O)CCCCCCCCCCCNC(=O)NC12CC3CC(CC(C3)C1)C2` (stereo not drawn), the IC50 in [1] amounted to 0.7 nM. For the same compound, the Cmax in data set [2] was 13.1 ng/mL. In addition, the AUC in data set [3] was 47 ng·h/mL. In [4], this compound gave a t1/2 of 3.8 h. Further, the results for the solubility in data set [5] and in [7] were 27000 µg/mL (≈ 60200 µM) and 5 µg/mL (≈ 11.1 µM), respectively. The Activity in data set [6] is 26%.
With `CCCCCCCCC(NC(=O)CCCCCCCCCCCNC(=O)NC12CC3CC(CC(C3)C1)C2)C(=O)N[C@H]1O[C@@H](CO)[C@H](O)[C@@H](O)[C@@H]1O` (stereo partly drawn), the IC50 is 7.5 nM in [1], 100 nM in [8] and 50 nM in data set [9]. Also, the solubility came out at 2000 µg/mL (≈ 2770 µM) in data set [5] and 38 µg/mL (≈ 52.6 µM) in [7].
For the compound `CCOC(=O)CCCCCCCCCCCNC(=O)NC12CC3CC(CC(C3)C1)C2`, in data set [1], half-maximal inhibition (IC50) required 1.6 nM.
Same read-out and setting: under `C#CCOC(=O)CCCCCCCCCCCNC(=O)NC12CC3CC(CC(C3)C1)C2` stands 1.8 nM.
As to `CC(C)OC(=O)CCCCCCCCCCCNC(=O)NC12CC3CC(CC(C3)C1)C2`, inhibition in [1] was half-maximal at 1.1 nM (IC50). Also, the values for the Activity in data set [10] and in data set [6] were 72% and 39%, respectively. In data set [2], the Cmax turned out to be 29.6 ng/mL. In data set [3], this compound returned an AUC of 84 ng·h/mL. Further, the t1/2 in data set [4] stood at 1.9 h. The solubility in data set [5] amounted to 12000 µg/mL (≈ 27600 µM); in data set [7] it was 7 µg/mL (≈ 16.1 µM).
With `CCCOC(=O)CCCCCCCCCCCNC(=O)NC12CC3CC(CC(C3)C1)C2`, in [1], half-maximal inhibition (IC50) was put at 1 nM.
`O=C(NCCCCCCCCCCCC(=O)OCc1ccccc1)NC12CC3CC(CC(C3)C1)C2` displayed an IC50 in [1] of 2 nM.
Regarding `O=C(NCCCCCCCCCCCC(=O)OC12CC3CC(CC(C3)C1)C2)NC12CC3CC(CC(C3)C1)C2`, the IC50 is 1.5 nM in data set [1], 230 nM in data set [8] and 50 nM in [9].
In data set [1], `COC(=O)CCCCCCCCCCCNC(=O)NC12CC3CC(CC(C3)C1)C2` yielded an IC50 of 2.3 nM.
On to `CC(C)COC(=O)CCCCCCCCCCCNC(=O)NC12CC3CC(CC(C3)C1)C2`, for which the concentration for half-maximal inhibition (IC50) in [1] is 1.2 nM. Moreover, the Activity in data set [10] was 55%; in data set [6], 33%. The same compound gave a Cmax in data set [2] of 42.9 ng/mL. In [3], this compound gave an AUC of 110 ng·h/mL. Besides, the solubility came to 17000 µg/mL (≈ 37900 µM) in data set [5] and 1.7 µg/mL (≈ 3.79 µM) in [7].
Take `C=CCOC(=O)CCCCCCCCCCCNC(=O)NC12CC3CC(CC(C3)C1)C2`: the IC50 in [1] was found to be 1 nM.
Regarding `CCCCOC(=O)CCCCCCCCCCCNC(=O)NC12CC3CC(CC(C3)C1)C2`, the Activity stood at 41% in data set [10] and 39% in data set [6]. The Cmax in [2] was found to be 39.5 ng/mL. Further, in data set [3], the AUC is 96 ng·h/mL. For the same compound, the values for the solubility in data set [5] and in [7] were 25000 µg/mL (≈ 55700 µM) and 5 µg/mL (≈ 11.1 µM), respectively.
For the compound `O=C(O)CCCCCCCCCCCNC(=O)NC12CC3CC(CC(C3)C1)C2`, the Activity in data set [10] and in data set [6] was 100% in each case. The compound also had a Cmax in data set [2] of 26.9 ng/mL. This compound also gave an AUC in [3] of 87 ng·h/mL. In addition, the t1/2 in data set [4] was 2.3 h. Also, the solubility is 5000 µg/mL (≈ 12700 µM) in [5] and 35 µg/mL (≈ 89.2 µM) in data set [7].
`CS(=O)(=O)NC(=O)CCCCCCCCCCCNC(=O)NC12CC3CC(CC(C3)C1)C2` came in with a solubility in data set [7] of 10 µg/mL (≈ 21.3 µM).
`O=C(CCCCCCCCCCCNC(=O)NC12CC3CC(CC(C3)C1)C2)NCC(=O)N[C@H]1O[C@@H](CO)[C@H](O)[C@@H](O)[C@@H]1O`: the IC50 in data set [1] stood at 7.6 nM; in data set [8], 220 nM; in data set [9] it was 50 nM.
